pKd: −log10 of the molar value. Activity calls are given as the source filed them. No cut-off for these calls is given here.
Columns and labels:
[1] = MRT (infinity) in Sprague-Dawley rat at 100 mg/kg, ig measured after 0.083 to 36 hrs by LC-MS/MS analysis; type: ADME, organism-based; details: in vivo, po
In short: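 SD rats (200 ± 20 g) randomized to three groups; single intragastric dose of 100 mg/kg or vehicle (0.5% CMC-Na). Tail-vein blood (0.5 mL) drawn at 0.083, 0.25, 0.5, 1, 2, 4, 8, 12, 24 and 36 h. Plasma separated by centrifugation at 2000 rpm for 10 min, frozen at -80 °C, then quantified by LC-MS/MS.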

[2] = target: T1, Retinoic acid receptor RXR-alpha (Homo sapiens) (UniProt P19793); test: In-vivo activation of RXRalpha in BALB/c mouse xenografted with human KM12C cells assessed as induction of beta-catenin protein degradation at 100 mg/kg, ig dosed daily for 15 days by Western blot analysis; type: functional, organism-based
T1 sequence (whole entry): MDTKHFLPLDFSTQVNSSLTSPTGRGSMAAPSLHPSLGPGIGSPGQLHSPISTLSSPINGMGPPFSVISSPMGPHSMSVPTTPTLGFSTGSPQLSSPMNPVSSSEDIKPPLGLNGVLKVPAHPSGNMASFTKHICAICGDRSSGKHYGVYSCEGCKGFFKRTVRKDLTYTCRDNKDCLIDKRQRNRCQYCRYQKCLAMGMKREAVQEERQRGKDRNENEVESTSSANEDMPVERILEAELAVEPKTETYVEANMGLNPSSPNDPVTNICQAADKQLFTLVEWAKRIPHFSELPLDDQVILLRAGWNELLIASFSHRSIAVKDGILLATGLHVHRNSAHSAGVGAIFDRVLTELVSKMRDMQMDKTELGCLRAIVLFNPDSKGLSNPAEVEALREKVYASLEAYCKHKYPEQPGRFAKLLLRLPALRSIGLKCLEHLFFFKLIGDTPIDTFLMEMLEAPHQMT

[3] = target: T1, Retinoic acid receptor RXR-alpha (Homo sapiens); test: In-vivo activation of RXRalpha in BALB/c mouse xenografted with human KM12C cells assessed as reduction in Cdc2 protein expression at 100 mg/kg, ig dosed daily for 15 days by Western blot analysis; type: functional, organism-based
In short: (§1)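 KM12C cells (1×10^6 per mouse in 100 μL HBSS) injected subcutaneously into both flanks of nude mice; after seven days, randomized to three groups, dosed intragastrically once daily for 15 days with vehicle (CMC-Na) or 100 mg/kg compound; mice euthanized and tumors removed for analysis.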

[4] = target: T1, Retinoic acid receptor RXR-alpha (Homo sapiens); test: Activation of RXRalpha in human SW620 cells assessed as […] crease in p21 (WAF1/CIP1) mRNA expression at 40 to 80 uM incubated for 15 hrs by real-time PCR analysis; type: cell-based; details: SW-620
[5] = target: T1, Retinoic acid receptor RXR-alpha (Homo sapiens); test: In-vivo activation of RXRalpha in BALB/c mouse xenografted with human KM12C cells assessed as effect on PCNA protein expression at 100 mg/kg, ig dosed daily for 15 days by immunohistochemistry analysis; type: functional, organism-based
[6] = Toxicity in BALB/c mouse xenografted with human KM12C cells assessed as effect on biochemical parameter by measuring calcium level at 100 mg/kg, ig dosed daily for 15 days by automatic chemistry analyzer based analysis (reference value: 2.27 +/- 0.059 mmol/L); type: organism-based; details: in vivo, po, 360 h
[7] = target: T1, Retinoic acid receptor RXR-alpha (Homo sapiens); test: In-vivo activation of RXRalpha in BALB/c mouse xenografted with human KM12C cells assessed as reduction in Cdc2 protein expression at 100 mg/kg, ig dosed daily for 15 days by immunohistochemistry analysis; type: functional, organism-based; in short: as §1
[8] = Toxicity in BALB/c mouse xenografted with human KM12C cells assessed as effect on biochemical parameter by measuring total cholesterol level at 100 mg/kg, ig dosed daily for 15 days by automatic chemistry analyzer based analysis (reference value: 2.32 +/- 0.11 mmol/L); type: organism-based; details: in vivo, po, 360 h
[9] = target: T2, Retinoic acid receptor RXR-alpha (Homo sapiens, UniProt P19793); test: Binding affinity to His-tagged RXRalpha LBD (unknown origin) expressed in Escherichia coli strain BL21 (DE3) by fluorescence quenching analysis
T2 sequence (P19793 whole entry): T1 sequence (whole entry)
In short: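 His-RXRα-LBD expressed from pET15b in E. coli BL21(DE3), induced with 0.1 mM IPTG at 16 °C for 16 h, purified on Ni-NTA. Protein held at 1 μM in PBS pH 7.4 and titrated with ligand (2–30 μM). Excitation 280 nm, emission scanned 290–600 nm, DMSO blank subtracted, each spectrum measured three times. Apparent Kd taken from the titration curve.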

[10] = target: T1, Retinoic acid receptor RXR-alpha (Homo sapiens); test: Activation of RXRalpha (unknown origin) expressed in human SW620 cells co-expressing beta-catenin assessed as induction of RXRalpha interaction with beta-catenin at 40 to 80 uM incubated for 15 hrs by mammalian two-hybrid assay; type: cell-based; details: SW-620
In short: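 Mammalian two-hybrid: cells co-transfected by lipofection with pBIND-β-catenin/S33Y plus pACT-RXRα (RXRα–β-catenin) or pACT-c-Cbl (β-catenin–c-Cbl); 20 h after transfection, compound added for 15 h; cells lysed in passive lysis buffer, 4 °C, 1 h; firefly and Renilla luciferase read by dual-luciferase kit.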

[11] = target: T1, Retinoic acid receptor RXR-alpha (Homo sapiens); test: Activation of RXRalpha in human KM12C cells assessed as reduction in Cdc2 mRNA expression at 25 to 50 uM incubated for 15 hrs by real-time PCR analysis; type: cell-based
[12] = target: T1, Retinoic acid receptor RXR-alpha (Homo sapiens); test: Activation of RXRalpha in human KM12C cells assessed as […] crease in p21 (WAF1/CIP1) mRNA expression at 25 to 50 uM incubated for 15 hrs in presence of RXRalpha shRNA by real-time PCR analysis; type: cell-based
[13] = target: T1, Retinoic acid receptor RXR-alpha (Homo sapiens); test: Binding affinity to His-tagged RXRalpha LBD (unknown origin) expressed in Escherichia coli strain BL21 (DE3) at 200 uM by STD-NMR spectroscopy
[14] = target: T1, Retinoic acid receptor RXR-alpha (Homo sapiens); test: Activation of RXRalpha in human KM12C cells assessed as increase in p21 (WAF1/CIP1) protein expression at 25 to 50 uM incubated for 15 hrs in presence of RXRalpha shRNA by Western blot analysis; type: cell-based
KM12C = test: Inhibition of cell proliferation of human KM12C cells at 25 to 50 uM incubated for 15 hrs by EdU assay; type: functional, cell-based
In short: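 KM12C cells grown in MEM with 10% FBS, penicillin/streptomycin, nonessential amino acids and vitamins at 37 °C, 5% CO2. Proliferation was scored with an EdU incorporation kit, and cells were examined under a fluorescence microscope.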

MEF = test: Toxicity in mouse MEF cells assessed a reduction in cell viability at 6.25 to 100 uM incubated for 15 hrs by MTT assay; type: cell-based
In short: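 HIEC-6 cells grown in MEM with 4% FBS, HEPES, GlutaMAX and 10 ng/mL EGF. MEF cells grown in DMEM high glucose with 10% FBS. Cells plated at 1×10⁴ per well and treated with a concentration series for 15 h. Viability read by MTT: 4 h at 37 °C, DMSO solubilization, absorbance at 570 nm.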

[15] = target: T1, Retinoic acid receptor RXR-alpha (Homo sapiens); test: Activation of RXRalpha in human HCT116 cells assessed as increase transactivational activity on RXRE at 30 to 60 uM incubated for 15 hrs by luciferase reporter gene assay; type: cell-based; details: HCT-116
In short: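 Endogenous RXRα transactivation on an RXRE luciferase reporter, lipofection-transfected; compound added 20 h post-transfection for 15 h; lysis in passive lysis buffer at 4 °C, 1 h; firefly and Renilla luciferase activities read by dual-luciferase assay.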

SMILES	MRT inf [1] [h]	Activity [2]	Activity [3]	Activity [4]	Activity [5]	Activity [6] [mmol/L]	Activity [7]	Activity [8] [mmol/L]	pKd [9]	Activity [10]	Activity [11]	Activity [12]	Activity [13]	Activity [14]	inhibition (KM12C)	Activity (MEF)	Activity [15]
COc1ccc2cc3[n+](cc2c1OC)CCc1cc2c(cc1-3)OCO2.[Cl-] [BERBERINE CHLORIDE]	31.5	Active	Active	Active	Active	2.13	Active	2.35	4.61	Active	Active	–	–	–	–	–	–
COc1ccc2c(c1)CC[n+]1cc3c(OC)cccc3cc1-2.[Cl-]	15.7	Active	Active	Active	Active	2.23	Active	2.49	4.72	Active	Active	inactive	Active	inactive	Active	Non-Toxic	Active

Reference: ChEMBL document CHEMBL4613270, “Structure-Activity Relationship Study Enables the Discovery of a Novel Berberine Analogue as the RXRα Activator to Inhibit Colon Cancer” (J Med Chem, 2020)
